The list is not random: actives were taken first. Their share in the collection is about 1.2%.
Fh CTSL1 inh – cathepsin L1 inhibition, PFM18AAP counter-screen. hit rate 0.49% among 300,000. recombinant F. hepatica cathepsin L1, Z-Leu-Arg-MCA fluorescence. AID 1906. inhibition, % at 5.96 µM;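 active = inhibition above the mean of all tested compounds plus 3 SD, set per screening campaign, cut at about 17% in these data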;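 note: 0% = plate median of test compound wells and 100% = 1 µM Z-Phe-Ala-diazomethylketone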
NPR2 activator – GC-B (human) receptor activation; HEK293-GC-B cells, CNP EC30, cGMP TR-FRET; 0% at EC30 CNP, 100% saturating CNP; P20594; activation, % at 10 µM; AID 1920062; hit rate 0.11% among 370,000;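 active = activation at 10 µM reaching about 35% in either raw or pattern-adjusted values, limit read from the data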
ARFGAP1 inhibitor – inhibitors of rat ARFGAP1; Q62848; hit rate 0.26% among 360,000; Arfgap1-stimulated ARF1 GTP hydrolysis, GDP FP detection; AID 651572; inhibition, % at 16.5 µM;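 active = inhibition above a per-plate limit, mean inhibition of low control wells plus 3 SD, cut at about 25% in these data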;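 note: 0% = DMSO wells with enzyme and 100% = wells lacking Arfgap1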
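material = rat Arfgap1 catalytic domain, aa 1-136 | also added = human ARF1(Δ1-17)-GTP substrate | compound dosing = one concentration, 16.5 µM, DMSO 1.26% | times = GTP hydrolysis reaction 2 h at 25 °C | measured by = FP, GDP Alexa 633 tracer displaced from anti-GDP antibody, 620/688 nm | evaluation = percent inhibition of Arfgap1-stimulated GTP hydrolysis | replication = single well per compound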
GC-A act – GC-A (human) enzyme activation. hit rate 0.14% among 370,000. activation, % at 10 µM. AID 1671463. P16066. HEK293 GC-A cells, cGMP TR-FRET, EC30 ANP; 0% at EC30 ANP, 100% saturating ANP; in the data active = activation above about 40%
Target sequence (P16066 whole entry, looked up): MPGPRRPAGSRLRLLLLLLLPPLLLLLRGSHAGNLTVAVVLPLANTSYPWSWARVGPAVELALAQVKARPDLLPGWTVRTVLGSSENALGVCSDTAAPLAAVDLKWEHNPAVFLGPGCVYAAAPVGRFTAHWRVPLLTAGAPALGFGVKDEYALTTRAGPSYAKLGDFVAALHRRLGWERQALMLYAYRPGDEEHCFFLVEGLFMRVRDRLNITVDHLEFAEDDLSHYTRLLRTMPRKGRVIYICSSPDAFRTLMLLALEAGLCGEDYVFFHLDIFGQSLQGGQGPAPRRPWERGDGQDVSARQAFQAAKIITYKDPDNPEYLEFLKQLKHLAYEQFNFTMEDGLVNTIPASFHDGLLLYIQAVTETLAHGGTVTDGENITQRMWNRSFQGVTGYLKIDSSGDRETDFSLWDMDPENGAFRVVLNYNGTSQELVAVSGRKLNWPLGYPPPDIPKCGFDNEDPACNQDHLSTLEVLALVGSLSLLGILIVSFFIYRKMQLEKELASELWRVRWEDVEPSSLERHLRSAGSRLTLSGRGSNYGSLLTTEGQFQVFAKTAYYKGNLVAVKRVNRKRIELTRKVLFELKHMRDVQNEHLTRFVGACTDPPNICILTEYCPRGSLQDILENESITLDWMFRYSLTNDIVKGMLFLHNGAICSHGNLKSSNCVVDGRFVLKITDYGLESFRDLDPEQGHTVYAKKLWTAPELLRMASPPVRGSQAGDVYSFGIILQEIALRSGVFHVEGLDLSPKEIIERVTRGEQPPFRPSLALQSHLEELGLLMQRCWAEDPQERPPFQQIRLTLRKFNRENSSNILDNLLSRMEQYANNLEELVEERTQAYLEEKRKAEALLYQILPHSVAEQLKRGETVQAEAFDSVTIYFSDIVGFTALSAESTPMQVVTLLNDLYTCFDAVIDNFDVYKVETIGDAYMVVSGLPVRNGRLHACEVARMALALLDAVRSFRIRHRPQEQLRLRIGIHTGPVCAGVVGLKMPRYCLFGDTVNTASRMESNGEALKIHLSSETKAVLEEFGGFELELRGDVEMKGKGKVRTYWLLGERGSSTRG
ASAP1 inh – inhibitors of human ASAP1 ArfGAP activity | Q9ULH1 | ASAP1-stimulated ARF1 GTP hydrolysis, GDP FP detection | inhibition, % at 16.5 µM | hit rate 0.19% among 360,000 | AID 624377; in the data active = inhibition above about 25%;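 note: 0% = vehicle with enzyme and substrate and 100% = no enzyme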
HCV core dimer – blocks dimerization of HCV core protein. TR-FRET GST/Flag-core106 dimerization, 1536-well. inhibition, % at 5 µM. hit rate 0.33% among 300,000. AID 1899;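 active = inhibition above the mean of all tested compounds plus 3 SD, set per screening campaign, cut at about 45% in these data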
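Test system: GST/Flag-tagged HCV core106 proteins; Medium: KF-containing HEPES buffer, pH 7.45, DTT, CHAPS, BSA; Times: compound-protein-antibody incubation 4 h at 22.5 °C; Detection: TR-FRET 671 and 617 nm emission; Benchmarks: wells lacking GST-core106 and wells with excess unlabelled core106.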
Numbers without * were called inactive; . = not tested or not shown.

SMILES | Fh CTSL1 inh | NPR2 activator | ARFGAP1 inhibitor | GC-A act | ASAP1 inh | HCV core dimer
Cc1ccc2nc(-c3ccc(C#N)cc3)c(Cc3ccccn3)n2c1 | . | -4.5 | -2.0 | 1.2 | 8.2 | .
CCC(=O)N(C1=C(NC)C(=O)c2ccccc2C1=O)C(C)C | 5.7 | 7.2 | 16.4 | -1.3 | -2.0 | -4.3
COc1ccc(C(=O)CSc2nnc(Cc3ccccc3)o2)cc1 | -0.7 | -6.7 | 5.5 | 0.0 | 12.8 | 4.6
CC1CCCC(C)N1CCCNC(=O)CCn1c(=O)c2cccn2c2cccnc21 (stereo not given) | 1.4 | -1.6 | 7.7 | 3.0 | -8.8 | -23.6
Cc1ccccc1NC1=C/C(=N\S(=O)(=O)c2ccc(C(=O)O)cc2)c2ccccc2C1=O | 103.8* | -4.5 | -12.6 | 3.1 | 11.9 | 20.6
COc1ccc(NC(=S)N(CCN(C)C)C(C)c2ccncc2)cc1Cl (stereo not given) | -4.6 | -3.3 | -0.8 | 2.8 | -2.9 | -2.4
NC(=O)Cn1cc(/C=N\NS(=O)(=O)c2cccc([N+](=O)[O-])c2)c2ccccc21 | 2.6 | 3.7 | 1.7 | 3.2 | -8.3 | -8.8
CCCCCC(=O)Nc1cccc(C2=NOC3(C2)C[C@H](C(N)=O)N(C(=O)[C@H]2CCC(=O)N2)C3)c1 (stereo not given in full) | -1.5 | -0.6 | 4.1 | 2.5 | 4.9 | 1.9
CCn1c(SCC(=O)c2ccc3c(c2)OCCO3)nnc1-c1ccco1 | 17.0* | 1.0 | 1.4 | -2.2 | 11.0 | -7.3
O=S(=O)(c1ccc(Oc2ncnc3scc(-c4ccccc4)c23)cc1)N1CCOCC1 | 0.7 | -2.8 | 7.8 | -3.7 | 14.3 | 50.4*
CSc1cccc(NC(=O)C2CCCN2S(=O)(=O)c2ccc(Br)s2)c1 (stereo not given) | -0.8 | -1.8 | -2.0 | 0.2 | 4.0 | 4.2
COC(=O)CN(C#N)c1nc(N(C)C)nc(N(C)C)n1 | 21.1* | 0.6 | -8.8 | 1.2 | 4.2 | 0.3
C/C=C/COC(=O)c1[nH]c2c(c1C)C(=O)CC(c1ccco1)C2 (stereo not given) | -1.2 | -10.7 | -11.2 | -3.4 | -9.3 | 53.2*
CCc1ccccc1NC(=O)CN1C(=O)C2CCCN2c2ncc(Cl)cc21 (stereo not given) | 2.3 | -0.5 | -8.6 | -10.1 | -1.7 | 23.7
CCOC(=O)/C=C/C(=O)Nc1ccc(-c2nnc3n2CCCCC3)cc1 | 37.4* | 3.7 | 1.8 | 0.2 | -0.5 | 6.3
O=C(NCCS(=O)(=O)N1CCN(c2ccccc2F)CC1)c1ccc(F)c(F)c1 | -5.8 | 64.2* | 5.8 | -0.3 | 3.5 | -4.8
CCN(CC)c1ccc2c(O)cc(=O)oc2c1 | 6.6 | -0.5 | -4.7 | -1.9 | -0.5 | -1.4
Cc1nc(N2CCCC2)c2nnn(Cc3ccccc3Cl)c2n1 | 17.5* | 8.1 | 9.1 | 6.9 | -5.2 | 0.3
CCCCn1c(N)c(N(CCC(C)C)C(=O)c2cc(-c3ccco3)nc3ccccc23)c(=O)[nH]c1=O | 0.0 | -6.0 | -3.9 | -0.7 | -1.2 | 48.8*
COc1ccc(CC(=O)Oc2ccccc2C)cc1 | 3.5 | 3.4 | -1.9 | 0.4 | 10.4 | 0.4
N#CC1=C(N)Oc2c(ccc3ccccc23)C1c1ccsc1 (stereo not given) | -2.9 | -4.2 | -0.6 | -0.2 | 6.6 | 70.8*
Cc1c(C(=O)OCC(C)C)[nH]c2c1C(=O)CC(c1ccco1)C2 (stereo not given) | -1.3 | -2.6 | 3.0 | -5.3 | 13.2 | 46.9*
C/C=C\C(=O)Nc1cccc(C2=NOC3(C2)C[C@H](C(N)=O)N(C(=O)/C=C/CC)C3)c1 (stereo not given in full) | -5.8 | 9.6 | 3.0 | 0.5 | 0.3 | -4.2
CSCCC(NC(=O)c1ccccc1Br)C(=O)NCC(c1ccco1)N1CCCCC1 (stereo not given) | 20.9* | -3.2 | 1.8 | 3.8 | -22.1 | -3.8
O=C(COC(=O)C1CC2C=CC1C2)NCc1ccco1 (stereo not given) | -10.2 | -0.2 | -12.2 | -0.5 | 7.5 | 76.5*
SMILES | Fh CTSL1 inh | NPR2 activator | ARFGAP1 inhibitor | GC-A act | ASAP1 inh | HCV core dimer
CCOc1ccc(C2C(C(=O)c3ccc(C)o3)=C(O)C(=O)N2c2nc(C)c(C(=O)OC)s2)cc1 (stereo not given) | 5.3 | -8.7 | -6.8 | 44.4* | 6.2 | -1.3
COc1ccc(S(=O)(=O)N2CCCCCC2)cc1C(=O)N(C)CC(=O)Nc1ccccc1Cl | -0.3 | 2.1 | 14.5 | -1.8 | -2.3 | -1.6
O=C(C[C@H]1CC[C@@H](NC(=O)Nc2ccc3c(c2)OCO3)[C@@H](CO)O1)NCc1ccccc1 | . | 10.0 | 6.5 | 3.2 | -10.6 | .
O=C(CSc1ncccn1)N1CCC(Cc2ccccc2)CC1 | -2.7 | -5.4 | 2.1 | -0.1 | -12.1 | -1.1
O=C(N/N=C/c1ccc([N+](=O)[O-])o1)c1cn(-c2ccccc2)nc1-c1ccccc1 | 3.1 | 0.6 | -2.1 | -12.2 | 5.0 | 17.9
CC1CN(CCCCOc2ccc3ccccc3c2)CC(C)O1 (stereo not given) | 18.5* | 0.9 | 0.2 | -1.4 | -3.1 | -14.1
Cc1ccc2c(c1)C1C=CCC1C(C(=O)O)N2 (stereo not given) | -2.1 | . | . | . | . | 94.3*
O=C(c1ccccc1)N1CCN(S(=O)(=O)c2cccs2)CC1 | 1.2 | -1.2 | -2.9 | 2.6 | -6.9 | -2.8
Cc1ccc2cc(C#N)c(NCc3ccccc3)nc2c1 | 0.2 | -2.6 | 2.3 | 8.7 | 1.4 | 48.3*
CC1=CC(C)(C)N2C(=O)C(=Nc3ccc(O)cc3)c3cccc1c32 | 43.9* | -6.2 | 9.8 | -2.3 | 10.5 | -14.0
O=C(O)c1ccc(Nc2nc(-c3ccccc3)cs2)cc1 | -0.5 | -7.2 | -3.0 | 6.0 | 2.8 | -4.7
CCOC(=O)N1CCN(C(=O)CCl)CC1 | 7.8 | 1.2 | -1.1 | -0.5 | 1.3 | 1.1
O=C(CSc1ccsc1[N+](=O)[O-])Nc1cc(F)ccc1F | . | 2.0 | 6.1 | 0.1 | -14.6 | .
O=C(Nc1ccccc1)c1cccc2c(-c3cccnc3)coc12 | . | -4.9 | -1.6 | -7.7 | 7.2 | .
O=C(Nc1ccccc1NC(=O)c1csnn1)c1csnn1 | 28.1* | 0.6 | 6.9 | 5.0 | 13.6 | -1.4
O=C(O)c1cccc(S(=O)(=O)Nc2ccccc2Cc2ccccc2)c1 | 0.4 | 10.7 | -3.8 | 0.6 | 4.7 | 9.0
COc1ccccc1-n1c(=O)[nH]c2c(C(N)=O)nc(CC(C)C)nc21 | 20.6* | -7.1 | 4.1 | -3.5 | 0.0 | 0.7
CCCOC(=O)C1=C(C)NC2=C(C(=O)C(C(=O)OC)C(C)C2)C1c1ccc(N(CC)CC)cc1 (stereo not given) | 20.3* | -10.0 | 4.8 | -10.6 | 1.7 | 2.9

Screening results: PubChem BioAssay, several laboratories
